Measurements from different studies.
Protocols differ between the studies behind these lines.
RET V804M: Proto-oncogene tyrosine-protein kinase receptor Ret (RET, Homo sapiens, UniProt P07949, V804M)
RET: Proto-oncogene tyrosine-protein kinase receptor Ret (RET, Homo sapiens, UniProt P07949)

target | read-out | mode | technique | concentration | endpoint | result | Structure (SMILES)
RET V804M | binding |  |  | 1 µM | remaining binding | 0.5% | CN1CCN(C(=O)c2ccc(NC(=O)Nc3ccc(N(C)c4ccnc(Nc5ccc(CS(C)(=O)=O)cc5)n4)cc3)cc2)CC1
Proto-oncogene tyrosine-protein kinase receptor Ret (RET, Homo sapiens, UniProt P07949, V804L) | binding |  | competition with immobilised ligand | 0.5 µM | remaining binding | 100% | CCCCC(=O)Nc1ccc(-c2ccc3ncn(CCC)c(=O)c3c2)cn1
RET | enzyme activity | inhibitor |  | 1 µM | inhibition | 7% | CC#CC(=O)N1CCC[C@H]1c1nc(-c2ccc(C(=O)Nc3ccccn3)cc2)c2c(N)nccn12
RET V804M | binding |  |  | 1 µM | remaining binding | 98% | Cc1ccc(NC(=O)c2ccnc(C(F)(F)F)c2)cc1-c1cc(OCCO)nc(N2CCOCC2)c1
RET | enzyme activity | inhibitor |  | 1 µM | inhibition | 95% | CO[C@@H]1[C@H](N(C)C(=O)c2ccccc2)C[C@H]2O[C@]1(C)n1c3ccccc3c3c4c(c5c6ccccc6n2c5c31)C(=O)NC4
RET | cell-free assay |  | competition with immobilised ligand | 25 µM | remaining binding | 100% | N#Cc1ccc(NC(=O)Nc2ccccc2)cc1
Proto-oncogene tyrosine-protein kinase receptor Ret (RET, Homo sapiens, UniProt P07949, M918T) | binding |  |  | 0.1 µM | remaining binding | 100% | C1=C/COCc2cc(ccc2OCCN2CCCC2)Nc2nccc(n2)-c2cccc(c2)COC/1
RET | binding |  |  | 1 µM | remaining binding | 109% | COc1ccc2oc(-c3ccc4nc(N)oc4c3)c/c(=N\c3ccccc3NC(=O)CCN)c2c1
